These results are taken from ChEMBL document CHEMBL1629557, “Development of intergenotypic chimeric replicons to determine the broad-spectrum antiviral activities of hepatitis C virus polymerase inhibitors” (Antimicrob Agents Chemother, 2008).

pEC50: −log10 of the molar value. Bounds are passed on as bounds.

Assay [1] has as its system Hepatitis C virus. Put plainly: Antiviral activity against Hepatitis C virus isolate Con1 infected in human Huh7.5 cells assessed as decrease in viral RNA replication after 3 days by hRLuc reporter gene assay. The conditions noted are these: Con1, Huh-7, 72 h. It counts as functional, organism-based, Hepacivirus hominis. Put shortly: (§1)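 Stable Huh7.5 replicon cell lines, kept in medium with 250 μg/ml G418, seeded at 2e4/well and settled 30 min. Compounds were added in half-log serial dilutions with solvent (compound-free) controls for 3 days at 37°C, then hRLuc activity was read. Fold change is EC50 relative to wild-type Con-1.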
(In a reporter assay the amount or activity of a reporter protein is the signal.)

For assay [2], the system named is Hepatitis C virus. Put plainly: Antiviral activity against Hepatitis C virus genotype 1a H77 infected in human Huh7.5 cells assessed as decrease in viral RNA replication after 3 days by hRLuc reporter gene assay. It counts as functional, organism-based, Hepacivirus hominis. To be noted: genotype 1a H77, Huh-7, 72 h. An outline of the steps: as §1
The test system of assay [3] is Hepatitis C virus. Put plainly: Antiviral activity against Hepatitis C virus genotype 2a JFH1 infected in human Huh7.5 cells assessed as decrease in viral RNA replication after 3 days by hRLuc reporter gene assay. It counts as functional, organism-based, Hepacivirus hominis. To be noted: JFH-1, Huh-7, 72 h. An outline of the steps: as §1
For assay [4], the system named is Hepatitis C virus. Put plainly: Antiviral activity against Hepatitis C virus isolate Con1 transfected with NS5B polymerase of HCV genotype 2b in human Huh7.5 cells assessed as decrease in viral RNA replication after 3 days by hRLuc reporter gene assay. It counts as functional, organism-based, Hepacivirus hominis. To be noted: Con1, Huh-7, 72 h. An outline of the steps: as §1

Assay [5] concerns Hepatitis C virus. The assay is described as follows: Antiviral activity against Hepatitis C virus isolate Con1 transfected with NS5B polymerase of HCV genotype 3a infected in human Huh7.5 cells assessed as decrease in viral RNA replication after 3 days by hRLuc reporter gene assay. It counts as functional, organism-based, Hepacivirus hominis. To be noted: Con1, Huh-7, 72 h. Put shortly: as §1

Assay [6] relates to Hepatitis C virus. Put plainly: Antiviral activity against Hepatitis C virus isolate Con1 transfected with NS5B polymerase of HCV genotype 4a infected in human Huh7.5 cells assessed as decrease in viral RNA replication after 3 days by hRLuc reporter gene assay. It counts as functional, organism-based, Hepacivirus hominis. To be noted: Con1, Huh-7, 72 h. An outline of the steps: as §1

Assay [7] has as its system Hepatitis C virus. Put plainly: Antiviral activity against Hepatitis C virus isolate Con1 transfected with NS5B polymerase of HCV genotype 5a infected in human Huh7.5 cells assessed as decrease in viral RNA replication after 3 days by hRLuc reporter gene assay. It counts as functional, organism-based, Hepacivirus hominis. The conditions noted are these: Con1, Huh-7, 72 h. Put shortly: as §1

For assay [8], the system named is Hepatitis C virus. Put plainly: Ratio of EC50 for wild-type Hepatitis C virus isolate Con1 to EC50 for Hepatitis C virus genotype 1a H77 in human Huh7.5 cells by hRLuc reporter gene assay. It counts as functional, Hepacivirus hominis, Huh-7. Put shortly:
as §1

In assay [9] the test system is Hepatitis C virus. The assay is described as follows: Ratio of EC50 for wild-type Hepatitis C virus isolate Con1 to EC50 for Hepatitis C virus genotype 2a JFH1 in human Huh7.5 cells by hRLuc reporter gene assay. It counts as functional, Hepacivirus hominis, Huh-7. An outline of the steps:
as §1

Assay [10] deals with Hepatitis C virus. Put plainly: Ratio of EC50 for wild-type Hepatitis C virus isolate Con1 to EC50 for Hepatitis C virus isolate Con1 transfected with NS5B polymerase of HCV genotype 2b in human Huh7.5 cells by hRLuc reporter gene assay. It counts as functional, Hepacivirus hominis, Huh-7. An outline of the steps: as §1
For assay [11], the system named is Hepatitis C virus. Put plainly: Ratio of EC50 for wild-type Hepatitis C virus isolate Con1 to EC50 for Hepatitis C virus isolate Con1 transfected with NS5B polymerase of HCV genotype 3a in human Huh7.5 cells by hRLuc reporter gene assay. It counts as functional, Hepacivirus hominis, Huh-7. Put shortly: as §1
The test system of assay [12] is Hepatitis C virus. The assay is described as follows: Ratio of EC50 for wild-type Hepatitis C virus isolate Con1 to EC50 for Hepatitis C virus isolate Con1 transfected with NS5B polymerase of HCV genotype 4a in human Huh7.5 cells by hRLuc reporter gene assay. It counts as functional, Hepacivirus hominis, Huh-7. An outline of the steps:
as §1

Assay [13] concerns Hepatitis C virus. Put plainly: Ratio of EC50 for wild-type Hepatitis C virus isolate Con1 to EC50 for Hepatitis C virus isolate Con1 transfected with NS5B polymerase of HCV genotype 5a in human Huh7.5 cells by hRLuc reporter gene assay. It counts as functional, Hepacivirus hominis, Huh-7. An outline of the steps:
as §1

Assay [14] deals with Hepatitis C virus. The assay is described as follows: Ratio of EC50 for wild-type Hepatitis C virus isolate Con1 to EC50 for Hepatitis C virus isolate Con1 with NS5B polymerase L419I mutant in human Huh7.5 cells by hRLuc reporter gene assay. It counts as functional, Hepacivirus hominis, Huh-7. Put shortly:
(§2)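 Transient assay: Huh7.5 cells electroporated with 10 μg in vitro replicon transcript at 220 V, seeded at 6 × 10^4 cells/well, and given 4 h recovery. Half-log serial compound dilutions with solvent controls were then added for 3 days at 37°C, and hRLuc luciferase was read. EC50 was taken as 50% of compound-free signal by nonlinear regression, as mean ± SD of 2–3 independent experiments. Fold change is relative to wild-type Con-1.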

The subject of assay [15] is Hepatitis C virus. The assay is described as follows: Ratio of EC50 for wild-type Hepatitis C virus isolate Con1 to EC50 for Hepatitis C virus isolate Con1 with NS5B polymerase I482L mutant in human Huh7.5 cells by hRLuc reporter gene assay. It counts as functional, Hepacivirus hominis, Huh-7. An outline of the steps: as §2
Assay [16] deals with Hepatitis C virus. Put plainly: Ratio of EC50 for wild-type Hepatitis C virus isolate Con1 to EC50 for Hepatitis C virus isolate Con1 with NS5B polymerase L419I and I482L mutant in human Huh7.5 cells by hRLuc reporter gene assay. It counts as functional, Hepacivirus hominis, Huh-7. An outline of the steps:
as §2

Regarding `COc1ccc2c(O[C@@H]3C[C@H]4C(=O)N[C@@]5(C(=O)O)C[C@@H]5/C=C\CCCCC[C@H](NC(=O)OC(C)(C)C)C(=O)N4C3)cc(-c3ccccn3)nc2c1` [listing 1 of 2 here], the negative logarithm of the EC50 (pEC50) (as a rule, the EC50 on a negative log10 scale, so that one unit is a factor of ten) is 8.18 in the assay with Hepatitis C virus [1]; 7.70 with Hepatitis C virus [2]; 6.13 with Hepatitis C virus [3]; 7.59 with Hepatitis C virus [4]; 7.66 in the assay with Hepatitis C virus [5]; 7.28 with Hepatitis C virus [6]. In the assay on Hepatitis C virus [7], the pEC50 was 7.64.

`COc1ccc2c(O[C@@H]3C[C@H]4C(=O)N[C@@]5(C(=O)O)C[C@@H]5/C=C\CCCCC[C@H](NC(=O)OC(C)(C)C)C(=O)N4C3)cc(-c3ccccn3)nc2c1` [listing 2 of 2 here]: the “fold change (FC)” value with Hepatitis C virus [8] stood at 3; in the assay with Hepatitis C virus [9] it was 112; in the assay on Hepatitis C virus [10], 4; in the assay on Hepatitis C virus [11], 3; in the assay on Hepatitis C virus [12], 8; in the assay on Hepatitis C virus [13], 3.

Take `CC(C)C#Cc1cc(N(C(=O)[C@H]2CC[C@H](C)CC2)C(C)C)c(C(=O)O)s1`: the pEC50 in the assay with Hepatitis C virus [1] was 7.60; in the assay with Hepatitis C virus [2], 7.70; with Hepatitis C virus [3], 5.21; in the assay with Hepatitis C virus [4] it was under 4.49; in the assay with Hepatitis C virus [5] it was under 4.49; with Hepatitis C virus [6], 5.66. For the same compound, the pEC50 in the assay with Hepatitis C virus [7] is 6.70. Besides, the “fold change (FC)” value in the assay on Hepatitis C virus [8] was 1; in the assay with Hepatitis C virus [9] it was 244; in the assay with Hepatitis C virus [10] it was over 1280; in the assay on Hepatitis C virus [11] it was over 1280; in the assay with Hepatitis C virus [12], 88; in the assay on Hepatitis C virus [13], 8. The “fold change (FC)” value is 326 with Hepatitis C virus [14], 201 in the assay with Hepatitis C virus [15] and 2238 in the assay on Hepatitis C virus [16].

With `O=C(O)c1ccc2c(c1)nc(-c1ccc(OCc3cc(C(=O)N4CCC(O)CC4)ccc3-c3ccc(Cl)cc3)cc1F)n2C1CCCCC1`, the pEC50 in the assay on Hepatitis C virus [1] is 6.05; in the assay with Hepatitis C virus [2] it was 6.31; with Hepatitis C virus [3] it was 5.16; in the assay on Hepatitis C virus [4] it was 4.52; with Hepatitis C virus [5], 6.68; in the assay on Hepatitis C virus [6], 5.82. In the assay on Hepatitis C virus [7], the pEC50 was 6.80. The “fold change (FC)” value was 1 with Hepatitis C virus [8]; 8 in the assay with Hepatitis C virus [9]; 33 in the assay on Hepatitis C virus [10]; 0.2 with Hepatitis C virus [11]; 2 with Hepatitis C virus [12]; 0.2 in the assay on Hepatitis C virus [13]. Also, the “fold change (FC)” value turned out to be 4 with Hepatitis C virus [14], 3 in the assay with Hepatitis C virus [15] and 8 in the assay with Hepatitis C virus [16].

For the compound `NC(=O)COc1ccc2c(c1)S(=O)(=O)N=C(c1c(O)c3ccccc3n(NC3CCC3)c1=O)N2`, the pEC50 in the assay on Hepatitis C virus [1] was 7.48; in the assay on Hepatitis C virus [2], 6.85; in the assay with Hepatitis C virus [3] it was under 4.49; in the assay with Hepatitis C virus [4] it was under 4.49; in the assay on Hepatitis C virus [5], under 4.49; in the assay with Hepatitis C virus [6], 4.60. Besides, the pEC50 in the assay on Hepatitis C virus [7] is 5.30. The “fold change (FC)” value is on record as 4 with Hepatitis C virus [8]; over 970 in the assay with Hepatitis C virus [9]; over 970 with Hepatitis C virus [10]; over 970 in the assay with Hepatitis C virus [11]; 758 with Hepatitis C virus [12]; 152 with Hepatitis C virus [13]. For the same compound, the figures for the “fold change (FC)” value in the assay with Hepatitis C virus [14], in the assay with Hepatitis C virus [15] and with Hepatitis C virus [16] were 0.2, 0.5 and 0.2, respectively.

With `C[C@@]1(O)[C@H](O)[C@@H](CO)O[C@H]1n1ccc(N)nc1=O`, the “fold change (FC)” value in the assay with Hepatitis C virus [8] came out at 1; with Hepatitis C virus [9] it was 1; with Hepatitis C virus [10], 0.4; in the assay with Hepatitis C virus [11], 0.2; with Hepatitis C virus [12], 2; in the assay with Hepatitis C virus [13], 0.5. Also, the “fold change (FC)” value with Hepatitis C virus [14] is 1; in the assay on Hepatitis C virus [15], 1; in the assay on Hepatitis C virus [16], 2.

On to `CNC(=O)c1c(-c2ccc(F)cc2)oc2cc(N(CCO)S(C)(=O)=O)c(C3CC3)cc12` [NESBUVIR], for which the pEC50 in the assay with Hepatitis C virus [1] is 7.38; with Hepatitis C virus [2], 7.42; in the assay with Hepatitis C virus [3], 6.89; in the assay on Hepatitis C virus [4] it was 7.26; with Hepatitis C virus [5], 7.29; with Hepatitis C virus [6], 7.16. In the assay on Hepatitis C virus [7], the negative logarithm of the EC50 (pEC50) was 8.49. Also, the “fold change (FC)” value amounted to 1 in the assay on Hepatitis C virus [8]; 3 in the assay with Hepatitis C virus [9]; 1 in the assay on Hepatitis C virus [10]; 1 in the assay on Hepatitis C virus [11]; 2 in the assay with Hepatitis C virus [12]; 0.1 with Hepatitis C virus [13]. Further, the entries for the “fold change (FC)” value in the assay with Hepatitis C virus [14], with Hepatitis C virus [15] and in the assay with Hepatitis C virus [16] were 2, 1 and 3, respectively.
